From ChEMBL document CHEMBL3580589, “Discovery of Quinazoline-Based Fluorescent Probes to α1-Adrenergic Receptors” (ACS Med Chem Lett, 2015)
Active and inactive are the calls of the source. The calls are words filed in the database; no cut-off is given here.

Assays:
[1] = Cytotoxicity against HEK293A cells transfected with alpha-1D adrenergic receptor assessed as cell viability by sulforhodamine B assay; type: cell-based; conditions: Homo sapiens, HEK293-A
Method in brief: (§1)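 Standard sulforhodamine B colorimetric assay in HEK293A cells stably transfected with α1A-AR or α1D-AR.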

[2] = target: T1, Alpha-1A adrenergic receptor (Homo sapiens) (UniProt P35348); assay: Binding affinity to alpha-1A adrenergic receptor (unknown origin) transfected in HEK293A cells at 20 nM after 5 mins by DiD dye-based confocal microscopic analysis; type: cell-based; conditions: HEK293-A
T1 sequence (whole entry): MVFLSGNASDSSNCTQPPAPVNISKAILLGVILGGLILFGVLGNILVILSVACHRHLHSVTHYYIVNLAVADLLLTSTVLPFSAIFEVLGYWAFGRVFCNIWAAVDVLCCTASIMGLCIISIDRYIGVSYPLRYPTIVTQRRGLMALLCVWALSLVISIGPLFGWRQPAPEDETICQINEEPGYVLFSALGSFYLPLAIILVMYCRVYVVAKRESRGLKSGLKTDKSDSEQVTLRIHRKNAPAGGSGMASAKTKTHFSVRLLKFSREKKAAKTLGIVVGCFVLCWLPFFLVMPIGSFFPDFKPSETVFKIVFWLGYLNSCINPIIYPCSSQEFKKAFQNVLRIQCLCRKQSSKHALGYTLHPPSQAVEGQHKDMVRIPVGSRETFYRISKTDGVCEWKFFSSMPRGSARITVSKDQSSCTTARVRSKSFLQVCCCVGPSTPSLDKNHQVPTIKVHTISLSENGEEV
Method in brief: (§2)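 α1A-AR- or α1D-AR-transfected HEK293A cells, or untransfected HEK293A cells as the receptor-free control, were incubated with the probe plus DiD (red, colocalization) for 5 min at 37 °C. Probe signal was compared with the DiD-stained surface for subcellular localization by fluorescence microscopy.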

[3] = target: T2, Alpha-1A adrenergic receptor (Homo sapiens, UniProt P35348); assay: Displacement of [3H]-Prazosin from human alpha-1A adrenergic receptor transfected in CHO cell membranes after 2 hrs by microplate scintillation counting analysis
T2 sequence (P35348 whole entry): T1 sequence (whole entry)
Method in brief: (§3)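 Radioligand competition binding used [3H]prazosin on membranes from CHO cells transfected with human cloned α1A-, α1B- or α1D-adrenoceptors.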

[4] = Cytotoxicity against HEK293A cells transfected with alpha-1A adrenergic receptor assessed as cell viability by sulforhodamine B assay; type: cell-based; conditions: Homo sapiens, HEK293-A; method in brief: as §1
[5] = target: T3, Alpha-1B adrenergic receptor (Homo sapiens, UniProt P35368); assay: Displacement of [3H]-Prazosin from human alpha-1B adrenergic receptor transfected in CHO cell membranes after 2 hrs by microplate scintillation counting analysis; method in brief: as §3
T3 sequence (P35368 whole entry): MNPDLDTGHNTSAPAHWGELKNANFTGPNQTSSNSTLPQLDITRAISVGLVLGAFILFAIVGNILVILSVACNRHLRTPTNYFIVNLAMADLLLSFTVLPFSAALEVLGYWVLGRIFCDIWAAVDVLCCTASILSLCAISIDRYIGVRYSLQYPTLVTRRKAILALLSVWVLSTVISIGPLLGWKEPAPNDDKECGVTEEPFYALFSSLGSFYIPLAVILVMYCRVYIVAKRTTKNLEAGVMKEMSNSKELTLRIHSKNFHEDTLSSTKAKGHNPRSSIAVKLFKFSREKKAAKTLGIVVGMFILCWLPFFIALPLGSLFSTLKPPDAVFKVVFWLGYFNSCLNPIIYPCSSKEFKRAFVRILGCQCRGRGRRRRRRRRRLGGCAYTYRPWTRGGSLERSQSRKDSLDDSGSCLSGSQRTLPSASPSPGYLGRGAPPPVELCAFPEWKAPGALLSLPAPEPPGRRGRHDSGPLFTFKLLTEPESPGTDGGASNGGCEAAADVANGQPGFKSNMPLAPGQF

[6] = Drug uptake in HEK293A cells at 20 nM after 5 mins by DiD dye-based confocal microscopic analysis; type: ADME, cell-based; conditions: human, hek293-a, 0.02 µM; method in brief: as §2
[7] = target: T4, Alpha-1D adrenergic receptor (Homo sapiens, UniProt P25100); assay: Displacement of [3H]-Prazosin from human alpha-1D adrenergic receptor transfected in CHO cell membranes after 2 hrs by microplate scintillation counting analysis; method in brief: as §3
T4 sequence (P25100 whole entry): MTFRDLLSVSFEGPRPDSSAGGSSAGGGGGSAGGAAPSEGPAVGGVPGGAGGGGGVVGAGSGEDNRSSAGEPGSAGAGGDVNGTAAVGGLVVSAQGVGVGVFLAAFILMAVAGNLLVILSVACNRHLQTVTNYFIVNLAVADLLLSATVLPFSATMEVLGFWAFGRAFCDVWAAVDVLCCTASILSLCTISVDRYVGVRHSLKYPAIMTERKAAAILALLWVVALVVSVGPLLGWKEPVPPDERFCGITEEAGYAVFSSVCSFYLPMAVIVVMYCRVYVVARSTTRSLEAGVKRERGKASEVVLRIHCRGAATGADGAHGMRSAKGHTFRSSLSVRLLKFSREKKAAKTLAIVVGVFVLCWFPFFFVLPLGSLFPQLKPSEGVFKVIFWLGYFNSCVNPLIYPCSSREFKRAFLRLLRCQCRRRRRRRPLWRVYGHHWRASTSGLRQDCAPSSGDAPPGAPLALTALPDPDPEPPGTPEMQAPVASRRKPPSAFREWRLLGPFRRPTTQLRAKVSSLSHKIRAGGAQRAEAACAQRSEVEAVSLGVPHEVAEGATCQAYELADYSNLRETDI

[8] = target: T1, Alpha-1A adrenergic receptor (Homo sapiens); assay: Binding affinity to alpha-1A adrenergic receptor (unknown origin) transfected in HEK293A cells at 20 nM after 5 mins by DiD dye-based confocal microscopic analysis in presence of alpha1 adrenergic receptor antagonist tamsulosin; type: cell-based; conditions: HEK293-A
Method in brief: (§4)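 Transfected HEK293A cells expressing α1A-AR or α1D-AR were incubated with the probe, DiD and tamsulosin as competing α1-AR antagonist for 5 min at 37 °C. Fluorescence labelling was imaged by confocal microscopy.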

[9] = target: T5, Alpha-1D adrenergic receptor (Homo sapiens) (UniProt P25100); assay: Binding affinity to alpha-1D adrenergic receptor (unknown origin) transfected in HEK293A cells at 10 nM after 5 mins by DiD dye-based confocal microscopic analysis; type: cell-based; conditions: HEK293-A; method in brief: as §2
T5 sequence (whole entry): T4 sequence (P25100 whole entry)

[10] = target: T5, Alpha-1D adrenergic receptor (Homo sapiens); assay: Binding affinity to alpha-1D adrenergic receptor (unknown origin) transfected in HEK293A cells at 10 nM after 5 mins by DiD dye-based confocal microscopic analysis in presence of alpha1 adrenergic receptor antagonist tamsulosin; type: cell-based; conditions: HEK293-A; method in brief: as §4
[11] = target: T5, Alpha-1D adrenergic receptor (Homo sapiens); assay: Binding affinity to alpha-1D adrenergic receptor (unknown origin) transfected in HEK293 cells at 20 nM after 20 mins by flow cytometric analysis; type: cell-based
[12] = Drug uptake in HEK293A cells at 10 nM after 5 mins by DiD dye-based confocal microscopic analysis; type: ADME, cell-based; conditions: human, hek293-a, 0.01 µM; method in brief: as §2
[13] = target: T5, Alpha-1D adrenergic receptor (Homo sapiens); assay: Binding affinity to alpha-1D adrenergic receptor (unknown origin) transfected in HEK293A cells at 15 nM measured 5 mins post wash out by DiD dye-based confocal microscopic analysis in presence of alpha1 adrenergic receptor antagonist tamsulosin; type: cell-based; conditions: HEK293-A
Method in brief: (§5)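 α1A-AR- or α1D-AR-transfected HEK293A cells were incubated with the probe at 15 nM, DiD and tamsulosin at 300 nM as competitor for 5 min at 37 °C. Cells were washed immediately and imaged by confocal microscopy at identical exposure.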

[14] = target: T1, Alpha-1A adrenergic receptor (Homo sapiens); assay: Binding affinity to alpha-1A adrenergic receptor (unknown origin) transfected in HEK293A cells at 15 nM measured 5 mins post wash out by DiD dye-based confocal microscopic analysis; type: cell-based; conditions: HEK293-A
Method in brief: (§6)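 HEK293A cells stably transfected with α1A-AR or α1D-AR, or untransfected HEK293A cells, were incubated with the probe at 15 nM plus the membrane dye DiD for 5 min at 37 °C. Cells were washed immediately and imaged by confocal fluorescence microscopy at identical exposure times.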

[15] = Drug uptake in HEK293A cells at 15 nM measured 5 mins post wash out by DiD dye-based confocal microscopic analysis; type: ADME, cell-based; conditions: human, hek293-a, 0.015 µM; method in brief: as §6
[16] = target: T1, Alpha-1A adrenergic receptor (Homo sapiens); assay: Binding affinity to alpha-1A adrenergic receptor (unknown origin) transfected in HEK293A cells at 15 nM measured 5 mins post wash out by DiD dye-based confocal microscopic analysis in presence of alpha1 adrenergic receptor antagonist tamsulosin; type: cell-based; conditions: HEK293-A; method in brief: as §5
[17] = target: T5, Alpha-1D adrenergic receptor (Homo sapiens); assay: Binding affinity to alpha-1D adrenergic receptor (unknown origin) transfected in HEK293A cells at 15 nM measured 5 mins post wash out by DiD dye-based confocal microscopic analysis; type: cell-based; conditions: HEK293-A; method in brief: as §6

Row | Activity [2] | IC50 [3] | Ki [3] | IC50 [5] | Ki [5] | Drug uptake [6] | IC50 [7] | Ki [7] | Activity [8] | Activity [9] | Activity [10] | Activity [11] | Drug uptake [12] | Activity [13] | Activity [14] | Drug uptake [15] | Activity [16] | Activity [17] | Compound | IC50 [1] | IC50 [4]
1 | Active | 52.4 nM | 29.9 nM | 52.4 nM | 29.9 nM | Active | 45.2 nM | 27.5 nM | inactive |  |  |  |  |  |  |  |  |  | CCN(CC)c1ccc2cc(-n3cc(CN4CCN(c5nc(N)c6cc(OC)c(OC)cc6n5)CC4)nn3)c(=O)oc2c1 | 17 µM | 26 µM
2 |  | 0.6 nM | 0.3 nM | 1.2 nM | 0.1 nM |  | 2.2 nM | 0.4 nM |  | Active | inactive | Active | Active |  |  |  |  |  | CCN(CC)c1ccc2cc(-n3cc(C(=O)N4CCN(c5nc(N)c6cc(OC)c(OC)cc6n5)CC4)nn3)c(=O)oc2c1 | 32 µM | 12 µM
3 |  | 2.5 nM | 1.3 nM | < 5 nM |  |  | < 5 nM |  |  |  |  |  |  | inactive | Active | Active | inactive | Active | COc1cc2nc(N3CCN(C(=O)c4cn(-c5cc6ccc(O)cc6oc5=O)nn4)CC3)nc(N)c2cc1OC | 85 µM | > 100 µM
